V-ATPase pHluor: regulators of yeast V-ATPase proton transport | S. cerevisiae, pHLuorin cytosolic pH fluorescence | 350,000 tested, 0.37% active | response, % at 10 µM; in the data active = response mostly above about 7.3%, no sharp cut-off; inactive = mostly below about 5.4%; note: actives read high
p-CIP stab down: p/CIP protein destabilization | F442A p/CIP-EGFP cells, EGFP fluorescence, 16 h | decrease of EGFP signal, % at 10 µM | 290,000 tested, 0.01% active | AID 1984;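 active = EGFP signal decrease of at least 30% at 10 µM or well 3 SD below plate mean, unless failing retest; inactive = the rest, including hits failing retest or dose response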
Target sequence (Q05BA5 1-1403): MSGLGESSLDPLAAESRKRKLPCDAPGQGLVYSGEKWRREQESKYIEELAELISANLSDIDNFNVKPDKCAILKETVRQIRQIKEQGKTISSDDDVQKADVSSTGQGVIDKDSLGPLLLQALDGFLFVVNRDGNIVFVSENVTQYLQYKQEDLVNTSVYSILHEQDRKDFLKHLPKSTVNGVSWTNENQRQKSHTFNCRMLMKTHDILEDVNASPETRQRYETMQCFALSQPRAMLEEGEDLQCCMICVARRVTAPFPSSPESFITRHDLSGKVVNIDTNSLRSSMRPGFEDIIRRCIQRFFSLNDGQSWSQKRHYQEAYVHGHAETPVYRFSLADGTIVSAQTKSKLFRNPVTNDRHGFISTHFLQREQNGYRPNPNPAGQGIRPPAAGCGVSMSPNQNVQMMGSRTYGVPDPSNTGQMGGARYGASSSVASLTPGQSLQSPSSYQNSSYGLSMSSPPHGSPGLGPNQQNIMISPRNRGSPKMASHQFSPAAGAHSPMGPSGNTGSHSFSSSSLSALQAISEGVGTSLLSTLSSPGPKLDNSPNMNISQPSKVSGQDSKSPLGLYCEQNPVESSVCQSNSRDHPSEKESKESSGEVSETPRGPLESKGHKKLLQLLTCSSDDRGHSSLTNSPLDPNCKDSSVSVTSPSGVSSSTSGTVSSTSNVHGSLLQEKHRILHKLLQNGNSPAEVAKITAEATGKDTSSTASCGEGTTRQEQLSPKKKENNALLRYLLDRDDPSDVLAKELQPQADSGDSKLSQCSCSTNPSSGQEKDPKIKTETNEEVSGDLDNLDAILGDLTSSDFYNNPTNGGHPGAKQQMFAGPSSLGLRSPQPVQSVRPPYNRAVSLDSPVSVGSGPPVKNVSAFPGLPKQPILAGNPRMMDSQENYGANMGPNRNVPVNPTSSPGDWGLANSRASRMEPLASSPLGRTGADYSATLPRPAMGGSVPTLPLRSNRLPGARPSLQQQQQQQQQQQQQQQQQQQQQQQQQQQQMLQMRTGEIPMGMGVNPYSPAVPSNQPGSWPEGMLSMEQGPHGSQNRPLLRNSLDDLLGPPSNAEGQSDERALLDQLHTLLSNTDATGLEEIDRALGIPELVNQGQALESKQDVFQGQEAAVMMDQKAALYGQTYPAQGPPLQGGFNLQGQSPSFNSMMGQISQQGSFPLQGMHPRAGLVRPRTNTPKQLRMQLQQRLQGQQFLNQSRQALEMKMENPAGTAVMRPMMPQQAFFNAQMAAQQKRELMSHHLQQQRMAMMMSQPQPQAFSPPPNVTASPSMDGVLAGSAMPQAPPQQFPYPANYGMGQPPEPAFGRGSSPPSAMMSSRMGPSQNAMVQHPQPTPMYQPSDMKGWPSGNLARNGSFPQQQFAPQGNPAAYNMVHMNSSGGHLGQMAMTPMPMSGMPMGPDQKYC
ABCB6 inh 2: inhibitors of human ABC transporter ABCB6 | Q9NP58 | K562-ABCB6 porphyrin accumulation, flow cytometry, 1 h; active compounds read low | fluorescence ratio to DMSO, % at 10 µM | 360,000 tested, 0.19% active | AID 602162;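 active = fluorescence ratio to DMSO below 75%, the collection mean minus 3 SD; inconclusive = too few cells collected in the well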;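 note: signal is porphyrin accumulated inside mitochondria; lower ratio means ABCB6 inhibition with less porphyrin fluorescence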
Cl transport mod: modulates chloride dependent transport by human KCC2; Q9H2X9; KCC2 cells, thallium flux FluoZin-2 fluorescence; B-score of Tl+ flux slope (higher = more flux/activation; lower = inhibition) at 10 µM; 190,000 tested, 2.2% active; AID 1456;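 active = thallium flux slope and its plate-corrected score both differing from the plate sample mean at a set confidence after two filtering rounds, in either direction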;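 note: slope of fluorescence scaled to starting intensity during 10 to 20 s after thallium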
Dynein transport: dynein cargo transport inhibition; 3617.4 mouse cells, GR-EGFP nuclear translocation imaging; test concentration mostly 20 µM; stimulated with dexamethasone, 1 µM; active compounds read low; z-score, hits read low; 220,000 tested, 0.47% active;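 active = plate z-score of nuclear minus cytoplasmic receptor signal below a set negative limit, without overly bright fluorescence or cell loss, cut at about -3.5 in these data, passing the limit was not always enough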;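 note: z-score of nuclear minus cytoplasmic ring GR-EGFP intensity difference per well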
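Medium: Induction medium lacking tetracycline, stripped serum | Probe or stimulus: 1.0 µM final dexamethasone stimulus | Schedule: 48 h induction, then 1 h compound, then 30 min agonist, 37 °C | Signal: Automated 10x imaging of fixed Hoechst-stained cells | Evaluation: Per-cell GR-EGFP intensity, nucleus versus surrounding cytoplasmic ring, well-averaged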
KCC2 secondary: KCC2 (human) modulation, secondary assay; normalised thallium flux (F/F0 slope) at 10 µM; HEK293-KCC2, thallium flux, FluoZin2 fluorescence; active compounds read high; AID 1713; shares compounds with Cl transport mod; 3,700 tested, 15% active;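 active = thallium flux slope above the same plate's solvent-only control mean plus 3 SD; inconclusive = the two replicate wells disagree; inactive = no significant difference from solvent-only control wells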
KCC2 bumet counter: thallium flux despite bumetanide block in KCC2 cells, secondary assay 3; HEK293-KCC2 + bumetanide/ouabain, thallium flux FluoZin2; active compounds read high; 3,700 tested, 49% active; normalized thallium flux at 10 µM; shares compounds with Cl transport mod;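 active = thallium entry rate above the same plate's blocked-transporter control wells by more than 3 SD; inconclusive = the two repeat wells disagree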;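 note: raw slope of fluorescence over initial fluorescence between 10 and 20 s after thallium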
KCC2 sec2: confirmation of human KCC2 transport modulators | AID 1715 | 3,700 tested, 23% active | normalized thallium flux at 10 µM | HEK293-KCC2, thallium flux FluoZin2 fluorescence; actives lie on both sides; F/F0 rise rate, 10–20 s post-thallium | shares compounds with Cl transport mod;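 active = thallium flux slope more than 3 SD above or below the plate's solvent-only control mean, mostly below; inconclusive = the two repeat wells disagreed; inactive = no significant shift from solvent-only controls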
HEK counter1: parental HEK flux effect, counter-screen | shares compounds with Cl transport mod | HEK293 parental cells, thallium flux FluoZin2, ouabain; baseline-ratio fluorescence slope, 10–20 s after thallium | thallium flux rate (normalised fluorescence) at 10 µM | 3,700 tested, 46% active;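 active = thallium flux rate significantly above the same plate's solvent-only control wells, beyond their mean plus 3 SD; inconclusive = the two replicate wells gave conflicting results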
KCC2 retest ouab: modulates human KCC2 on retest with ouabain; shares compounds with Cl transport mod; HEK293-KCC2, thallium flux FluoZin2 fluorescence; bidirectional: low = inhibitor, high = activator; raw Tl+ flux slope (below DMSO = inhibition, above = activation) at 10 µM; 3,700 tested, 48% active; AID 1717;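 active = thallium flux slope beyond 3 SD from same-plate DMSO control mean in most replicates, usually higher, sometimes lower; inconclusive = repeat tests gave conflicting results; inactive = no significant difference from controls in most replicates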;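 note: slope of initial-normalized fluorescence between seconds 10 and 20 after thallium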
HEK293 Tl flux2: counter-screen for KCC2 modulators: effect in parental HEK293 cells; shares compounds with Cl transport mod; thallium flux FluoZin-2 fluorescence slope; thallium flux slope at 10 µM; 3,700 tested, 33% active; AID 1718;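 active = thallium flux slope above the same plate's solvent-control mean plus 3 SD in both duplicate wells; inconclusive = duplicate wells that disagreed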;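 note: run without ouabain in cells lacking the KCC2 cotransporter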
A number is an active result. Only a selection was taken, and hits are over-represented in it overall.

Screening Cn1nc(-c2ccc(N3CCOCC3)c(NS(=O)(=O)c3ccc(Cl)cc3)c2)c2ccccc2c1=O returned V-ATPase pHluor inactive, p-CIP stab down inactive, ABCB6 inh 2 inactive, Cl transport mod 5.81, Dynein transport inactive, KCC2 secondary inactive, KCC2 bumet counter inactive, KCC2 sec2 inactive, HEK counter1 inactive, KCC2 retest ouab inactive and HEK293 Tl flux2 inactive.
For N#Cc1c(-c2ccc(C(F)(F)F)cc2)cc(-c2ccccc2)[nH]c1=S the results were V-ATPase pHluor inactive, p-CIP stab down inactive, ABCB6 inh 2 inactive, Cl transport mod 5, Dynein transport inactive, KCC2 secondary 0.0201, KCC2 bumet counter 0.0222, KCC2 sec2 inactive, HEK counter1 inconclusive, KCC2 retest ouab 0.0294 and HEK293 Tl flux2 0.0244.
O=C(NCC(F)(F)F)c1cc2c(c(-c3cccc(-c4ccccc4F)c3)n1)[C@@H](CCO)N(C(=O)CC1CC1)C2 was read as ABCB6 inh 2 inactive.
For COc1ccc(NC(=O)C(C)(C)Oc2ccc(Cl)cc2)cn1 the results were V-ATPase pHluor inactive and ABCB6 inh 2 inactive.
Screening Cc1[nH]n2c(=O)cc(C(C)C)nc2c1-c1ccccc1 returned V-ATPase pHluor inactive, p-CIP stab down inactive, ABCB6 inh 2 inactive, Cl transport mod 6.66, Dynein transport inactive, KCC2 secondary inconclusive, KCC2 bumet counter 0.0153, KCC2 sec2 inconclusive, HEK counter1 inconclusive, KCC2 retest ouab inconclusive and HEK293 Tl flux2 inactive.
CCOC(=O)c1ccc(NC(=O)CCOc2ccc(OC)cc2)cc1 was read as V-ATPase pHluor inactive, p-CIP stab down inactive, ABCB6 inh 2 inactive, Dynein transport inactive, KCC2 secondary inactive, KCC2 bumet counter inactive, KCC2 sec2 inactive, HEK counter1 inactive, KCC2 retest ouab inactive and HEK293 Tl flux2 inactive.
CN1CCN(S(=O)(=O)c2ccc(-c3ccc(Cl)cc3)cc2)CC1 was read as V-ATPase pHluor inactive, p-CIP stab down inactive, ABCB6 inh 2 inactive, Dynein transport inactive, KCC2 secondary inactive, KCC2 bumet counter inactive, KCC2 sec2 inactive, HEK counter1 inactive, KCC2 retest ouab 0.0173 and HEK293 Tl flux2 inactive.
Screening c1coc(CNc2c3c(nc4ccccc24)CCC3)c1 returned V-ATPase pHluor inactive, p-CIP stab down inactive, ABCB6 inh 2 inactive, Cl transport mod 7.3, Dynein transport inactive, KCC2 secondary inactive, KCC2 bumet counter inactive, KCC2 sec2 inactive, HEK counter1 0.0065, KCC2 retest ouab 0.016 and HEK293 Tl flux2 inactive.
For Cc1cccc(NC(=O)Nc2ccc(C)c(C)c2)n1 the results were V-ATPase pHluor inactive, p-CIP stab down inactive, ABCB6 inh 2 inactive, Cl transport mod 5.69, Dynein transport inactive, KCC2 secondary inactive, KCC2 bumet counter inactive, KCC2 sec2 inactive, HEK counter1 inactive, KCC2 retest ouab inactive and HEK293 Tl flux2 inactive.
Screening O=C1OC(c2cccs2)=N/C1=C\c1ccc(-c2ccccc2Cl)o1 returned V-ATPase pHluor inactive, p-CIP stab down inactive, ABCB6 inh 2 inactive, Dynein transport inactive, KCC2 secondary inactive, KCC2 bumet counter inactive, KCC2 sec2 inactive, HEK counter1 0.0049, KCC2 retest ouab inconclusive and HEK293 Tl flux2 inactive.
For O=C(Nc1cccnc1)Nc1ccc2c(c1)OCO2 the results were V-ATPase pHluor inactive, p-CIP stab down inactive, ABCB6 inh 2 inactive, Dynein transport inactive, KCC2 secondary inactive, KCC2 bumet counter inactive, KCC2 sec2 inactive, HEK counter1 inactive, KCC2 retest ouab inactive and HEK293 Tl flux2 inactive.
`FC(F)(F)c1ccc(/C=N/NC(=S)NC2CCCCC2)cc1` gave V-ATPase pHluor inactive, p-CIP stab down inactive, ABCB6 inh 2 inactive, Cl transport mod inactive and Dynein transport inactive.
CCOC(=O)N1CCN(C(=S)NC(=O)c2ccc(Br)cc2)CC1 was read as V-ATPase pHluor inactive, p-CIP stab down inactive, ABCB6 inh 2 inactive, Cl transport mod 17.5, Dynein transport inactive, KCC2 secondary 0.0229, KCC2 bumet counter 0.0595, KCC2 sec2 inactive, HEK counter1 inconclusive, KCC2 retest ouab inactive and HEK293 Tl flux2 0.0128.
`CC12CCC(C(=O)N(CSC(=S)N/N=C\c3ccccc3Cl)C1=O)C2(C)C` (stereo not given) gave V-ATPase pHluor inactive, p-CIP stab down inactive, ABCB6 inh 2 inactive and Dynein transport inactive.
For Cc1cc(C)c2c(=O)n(CC(=O)N3CCC(Cc4ccccc4)CC3)sc2n1 the results were p-CIP stab down inactive, Cl transport mod inactive and Dynein transport inactive.
`CS(=O)(=O)N1CCc2cc(-c3csc(NC(=O)Cc4ccccc4)n3)ccc21` gave V-ATPase pHluor inactive, p-CIP stab down inactive, ABCB6 inh 2 inactive, Cl transport mod inactive and Dynein transport inactive.
`CC(OC(=O)c1ccc2c(=O)n3c(nc2c1)CCC3)C(=O)Nc1ccc(C(N)=O)cc1` (stereo not given) gave V-ATPase pHluor inactive and ABCB6 inh 2 inactive.
Screening COc1cccc(N2CCN(c3ccc4nnc(CCC(=O)N5CCC(C)CC5)n4n3)CC2)c1 returned V-ATPase pHluor inactive, p-CIP stab down inactive and ABCB6 inh 2 inactive.
O=C(CN1CCN(S(=O)(=O)c2ccc(Cl)cc2)CC1)Nc1ccc2c(c1)CCC2 was read as V-ATPase pHluor inactive, p-CIP stab down inactive, ABCB6 inh 2 inactive, Cl transport mod inactive, Dynein transport inactive, KCC2 secondary inactive, KCC2 bumet counter inactive, KCC2 sec2 inactive, HEK counter1 inactive, KCC2 retest ouab inactive and HEK293 Tl flux2 inactive.
`O=C(CSc1nc2cc(Cl)ccc2s1)Nc1cccc(S(=O)(=O)N2CCOCC2)c1` gave V-ATPase pHluor inactive, p-CIP stab down inactive, ABCB6 inh 2 inactive, Cl transport mod 3.1, Dynein transport inactive, KCC2 secondary inactive, KCC2 bumet counter 0.015, KCC2 sec2 inactive, HEK counter1 inconclusive, KCC2 retest ouab 0.026 and HEK293 Tl flux2 inconclusive.
